# Bioassay records deposited in PubChem by several laboratories.
# STAT1 act = activators of IFN-gamma induced STAT1 signaling; activation (% of control), % at 5.5 µM; NIH 3T3 STAT1-luciferase reporter, luminescence; 100% = IFN-gamma alone, no compound; hit rate 2.6% among 200,000; AID 932;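 active means activation above the screen-wide mean activation plus 3 SD, cut at about 130% in these data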;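 further: raw ratio to IFN-gamma control signal so 100% means no change and 0% no light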
# FLuc act counter = affects firefly luciferase, flagging false hits in luciferase stimulation screens; 200,000 tested, under 10 active; activation factor at 10 µM; AID 1027; P08659; ATPlite luciferase biochemical, luminescence, 10 min; 0 = ATP-free wells, 1 = DMSO control;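 active means luciferase activation factor, scaled between plate controls, of at least 2 with compound at 10 µM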
# Target sequence (P08659 whole entry, looked up): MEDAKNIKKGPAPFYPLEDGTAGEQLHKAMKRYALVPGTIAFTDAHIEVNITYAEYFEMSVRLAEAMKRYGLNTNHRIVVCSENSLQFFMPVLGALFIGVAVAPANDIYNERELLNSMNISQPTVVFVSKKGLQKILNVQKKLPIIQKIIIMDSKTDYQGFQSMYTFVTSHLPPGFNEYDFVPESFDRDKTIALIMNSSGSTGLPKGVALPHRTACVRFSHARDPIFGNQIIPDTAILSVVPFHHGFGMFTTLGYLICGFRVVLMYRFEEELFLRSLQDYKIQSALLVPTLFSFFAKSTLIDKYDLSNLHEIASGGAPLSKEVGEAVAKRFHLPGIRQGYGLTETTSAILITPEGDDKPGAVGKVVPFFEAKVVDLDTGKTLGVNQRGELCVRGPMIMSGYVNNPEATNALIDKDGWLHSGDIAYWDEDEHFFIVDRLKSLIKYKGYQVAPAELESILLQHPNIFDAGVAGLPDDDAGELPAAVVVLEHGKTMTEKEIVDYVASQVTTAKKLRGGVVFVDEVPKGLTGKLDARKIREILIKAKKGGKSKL
#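 Assay system – cell-free luciferase reagent · Medium – PBS-based ATP solution · Dosing – test compounds dosed from 2 mM stocks in 100% DMSO · Timing – 10 min, room temperature · Technique – light output (luminescence) · Measure – luminescence gain marking luciferase activators · Controls – No-ATP low control, compound-free enzyme-plus-ATP high control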
# APP 5'UTR act = activates APP 5'UTR luciferase reporter. activation, % at 2 µM. hit rate 1% among 190,000. AID 1276. SH-SY5Y APP 5'UTR luciferase reporter, luminescence; zero percent = DMSO vehicle wells;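 active means activation above a set limit, based on mean plus 3 SD of controls, cut at about 140% in these data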
# NF-kB neuron act = NF-kB expression increase, human neuronal cells; NF-kB reporter expression; active compounds read high; hit rate 1.6% among 190,000; fold change at 12.5 µM; in the data active means fold change above about 3.3
# FLuc inh counter = inhibits firefly luciferase, flagging false hits in luciferase inhibition screens; P08659; ATPLite firefly luciferase biochemical luminescence, 10 min; inhibition, % at 10 µM; hit rate 1.5% among 200,000; AID 1006;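 active means inhibition above about 50% when tested at 10 µM, limit read from the data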
# An asterisk follows results filed as active; nt = no result shown. Sampled rows, rich in hits. Any-hit rate of the full collection: about 4.1%.
SMILES,STAT1 act,FLuc act counter,APP 5'UTR act,NF-kB neuron act,FLuc inh counter
Nn1c(SCc2ccccc2)nnc1-c1ccccn1,131.1*,1,36.4,2.01,-1.1
Cc1cc2ncc(C(=O)N=CN(C)C)cn2n1,101.9,1,28.1,1.35,-3.7
Nc1c(C(=O)Nc2ccc(F)cc2)sc(=S)n1-c1ccccc1F,130.9*,0.9,57.9,1.66,7.5
O=[N+]([O-])c1ccc2[nH]nc(-c3ccccc3)c2c1,100.6,1.1,20.9,1.7,-5.8
CCC(=O)Nc1ccc2oc(-c3cccc(C)c3)nc2c1,103.0,0.3,190.2*,3.48*,71.3*
COc1cc(-c2nnc(CSc3nnc(Nc4ccc(C(C)C)cc4)s3)o2)cc(OC)c1OC,104.0,0.8,21.2,0.73,16.0
CCCNC(=O)Nc1ccccc1SC,99.9,1,8.3,0.83,-3.7
Cc1cccc2sc(NNC(=O)c3cc(=O)c4ccccc4o3)nc12,98.5,0.6,10.5,1.27,44.4
O=[N+]([O-])c1nn(-c2ccc3c(c2)OCCO3)n(O)c1=NCc1ccc(F)cc1Cl,141.8*,0.9,165.4*,2.15,9.5
C/C(Nc1ccccc1)=C(/C#N)C(N)=O,103.7,1,7.0,1.06,-4.2
Clc1ccc(-n2ncc3c(N4CCCCCC4)ncnc32)cc1,99.1,0.2,26.9,0.23,82.6*
O=C(N/N=C/c1cccs1)c1c[nH]c2ccccc12,128.6*,0.6,43.8,2.3,37.3
CN(C)CCNC(=S)Nc1ccccc1C(C)(C)C,98.1,1.1,10.9,1.45,-8.0
Cn1cc(/C=C2/SC(=O)N(c3ccccc3)C2=O)c2ccccc21,132.5*,1,-7.8,1.37,-1.9
CC(C)/C=N\NC(=O)CCCCC(=O)N/N=C/C(C)C,85.3,1,-0.5,0.99,-0.4
COc1cc(C2NC(=O)NC(c3ccccc3)=C2C(C)=O)c(Cl)cc1OCC(=O)O (stereo not drawn),97.5,1,198.8*,1.41,0.4
CC(C)(C)CC(=O)NCCCCCCNC(=O)CC(C)(C)C,90.7,1,7.3,1.03,-3.5
Cc1ccc(C(=O)NC2CCSC2=O)cc1 (stereo not drawn),99.2,1.1,nt,1.27,-5.1
O=C1CC(c2ccccc2)CC(O)=C1C=Nc1ccc(O)cc1 (stereo not drawn),132.3*,0.9,-1.8,1.63,12.4
Cc1ccnc(NC(=O)/C=C/c2cccs2)c1,136.8*,0.1,191.0*,1.08,92.0*
CCOC(=O)C(C(C)=O)c1c(Br)c(O)c(O)c2c(C(=O)c3ccc(C)cc3)coc12 (stereo not drawn),94.4,1.1,4.7,4.46*,-5.4
C=CCOc1ccc(C(=O)NC2CCCCC2)cc1,131.5*,0.8,23.2,2.07,23.6
Cc1cc(N/N=C\c2ccccc2)nc(-c2ccccc2O)n1,111.6,0.4,21.4,1.23,64.7*
Cc1nn(-c2ccccc2Cl)c(Cl)c1/C=N/Nc1nc2ccccc2s1,69.9,0.2,-39.0,0.36,81.4*
COC(=O)c1ccc(CSc2nc(N)cc(N)n2)cc1,105.0,0.8,18.6,1.38,21.5
SMILES,STAT1 act,FLuc act counter,APP 5'UTR act,NF-kB neuron act,FLuc inh counter
O=C(Nc1c(C(=O)Nc2cccc(F)c2)oc2ccccc12)c1ccc2c(c1)OCO2,100.2,0.9,19.4,1.2,14.0
Oc1ccc(Br)cc1-c1cc(-c2ccccc2)n[nH]1,103.9,1,-2.7,1.13,-2.1
c1ccc(CSc2ccc(-c3cccnc3)nn2)cc1,133.9*,0.6,35.6,2.53,40.0
CCOC(=O)N1N=C(c2ccc(OC)cc2)CC1(O)C(F)(F)F (stereo not drawn),115.6,0.5,170.6*,3.27,45.7
O=C1CSC(=S)N1Cc1cccnc1,79.4,1,3.5,4.81*,-3.4
O=C(Cc1csc(Nc2nc(=S)[nH]c3ccccc23)n1)NCCCN1CCN(c2ccccc2F)CC1,91.3,1.1,-13.5,0.54,-5.0
C/C(NC(=O)c1cccs1)=C1\C(=O)C[C@@H]2[C@H]1C2(C)C,130.4*,0.9,37.0,1.96,7.5
CN(c1ccc(C(=O)Nc2ccc3c(c2)OCCO3)cc1)S(C)(=O)=O,126.8,0.4,104.5,2.59,56.0*
O=C(/C=C/c1ccc([N+](=O)[O-])cc1)Nc1ncc([N+](=O)[O-])s1,146.6*,0.4,221.3*,1.35,60.9*
CCOC(=O)c1sc2nc(SC)nc(-c3ccc(Cl)cc3)c2c1N,99.2,1,-5.6,1.06,-4.5
O=C(Nc1ccc(CN2CCCCC2)cc1)Nc1ccccc1Cl,115.2,1,41.6,1.78,3.6
COC(=O)c1ccc(NC(=S)Nc2ccccc2)cc1,95.6,1,-3.4,1.42,1.3
Cc1ccc2nc(-c3ccc(NC(=O)CCS(=O)(=O)c4ccccc4)cc3)sc2c1,91.6,0.9,126.0,3.6*,10.6
Cc1ccccc1C(=O)Nc1cccc(NC(=O)Cn2cnc3c(=O)n(C)c(=O)n(C)c32)c1,95.6,1,-13.4,5.42*,-0.2
Cc1ccc(SCc2cn3cccnc3n2)cc1,115.2,0.9,35.5,1.44,12.3
Cc1cc(/C=N/NC(=O)c2ccccc2F)c(C)n1-c1ccccc1,131.2*,0.2,96.1,3.09,75.1*
O=C(C1=C(O)C(=O)N(CCc2ccccc2)C1c1cccs1)c1ccco1 (stereo not drawn),103.5,1,3.6,0.95,-4.1
CCOC(=O)c1c(C)nc(C)c(C(=O)OCC)c1-c1ccc(O)c(OC)c1,100.2,1.1,18.6,3.77*,-9.6
COc1ccc(C2=C(N)c3ccccc3C2=O)cc1,132.9*,0.4,60.9,1.96,56.6*
O=C(CN1C(=O)CCC1=O)Nc1ccc2c3c(cccc13)CC2,96.1,1,17.8,0.97,-3.2
CCN(CC)C(=S)SCC(=O)c1c(C)[nH]c2ccccc12,106.3,1,-2.6,1.03,4.2
O=C(Oc1cccc2c(O)cccc12)c1ccccc1,106.5,1.1,11.0,2.1,-7.3
CC(C)Oc1ccc(C(=O)NC2CCCCC2)cc1,127.5,0.8,nt,2.74,22.9
COc1cccc(NC(=O)CSc2nc3c(oc4ccccc43)c(=O)[nH]2)c1,103.0,0.4,-5.5,1.06,59.5*
Cc1ccc2nc(CSc3nc(C)ccc3C#N)[nH]c2c1,139.1*,0.4,92.7,1.72,64.6*
CN1C(=O)/C(=C2\SC(N3CCCCCC3)=NC2=O)c2ccccc21,121.8,0.2,16.3,0.92,79.1*
Cc1ccc(-c2cc(C(=O)Nc3ccc(S(=O)(=O)Nc4onc(C)c4C)cc3)c3ccccc3n2)cc1,103.6,1,22.7,1.09,1.5
